Screening results from PubChem BioAssay.
Hck-Nef inh = inhibitors of human Hck kinase activated by Nef. P08631. Recombinant Hck-YEEI plus Nef, Z-Lyte FRET kinase assay. inhibition, % at 20 µM. 220,000 compounds, 0.68% hits;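 active = Hck-Nef kinase inhibition above about 50%, limit read from the data; inactive = inhibition below that limit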;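 note: 0% = DMSO with Hck plus Nef and 100% = Hck alone without Nef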
Runt-CBFb FRET = Runt domain-CBFb interaction inhibition; Q01196+Q13951; inhibition, % at 20 µM; Cerulean-Runt/Venus-CBFb FRET ratio 530/480, 1 h; 220,000 compounds, 0.46% hits;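 active = inhibition over about 50% at 20 µM in the single-dose screen, limit read from the data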;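 note: 0% = DMSO wells and 100% = excess unlabeled CBFb competitor control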
Target sequence (Q01196 whole entry, looked up, the tested form may be a part): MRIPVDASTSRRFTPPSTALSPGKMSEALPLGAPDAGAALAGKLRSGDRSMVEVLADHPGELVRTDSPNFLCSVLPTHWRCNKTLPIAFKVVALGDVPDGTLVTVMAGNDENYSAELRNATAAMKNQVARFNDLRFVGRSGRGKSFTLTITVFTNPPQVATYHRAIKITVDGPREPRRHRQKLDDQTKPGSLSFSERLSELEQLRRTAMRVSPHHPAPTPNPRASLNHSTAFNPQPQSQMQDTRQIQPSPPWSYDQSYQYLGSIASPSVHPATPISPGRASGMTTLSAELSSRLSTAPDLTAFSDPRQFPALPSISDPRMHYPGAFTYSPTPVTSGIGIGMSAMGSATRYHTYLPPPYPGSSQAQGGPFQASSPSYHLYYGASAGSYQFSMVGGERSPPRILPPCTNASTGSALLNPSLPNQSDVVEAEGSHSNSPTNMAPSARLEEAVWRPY
Target sequence (Q13951 whole entry, looked up, the tested form may be a part): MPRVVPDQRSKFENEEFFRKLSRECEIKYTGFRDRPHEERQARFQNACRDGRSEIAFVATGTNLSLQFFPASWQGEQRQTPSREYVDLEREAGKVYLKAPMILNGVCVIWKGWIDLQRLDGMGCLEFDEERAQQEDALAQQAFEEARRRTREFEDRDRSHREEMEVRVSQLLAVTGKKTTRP
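Measured by: fluorescence energy transfer, 422 nm excitation, 530/480 nm emission; test system: Cerulean-tagged RUNX1 Runt domain (FRET donor) fusion protein; buffer or medium: Tris pH 7.5 buffer with BSA; compound: one dose, 20 µM compound, 1% DMSO; times: two 1 h room-temperature incubations shielded from light; benchmarks: unlabeled CBFb 5 µM, positive control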
Runt-SMMHC FRET = Runt domain-CBFb-SMMHC interaction inhibition; Cerulean-Runt/Venus-CBFb-SMMHC FRET ratio 530/480, 1 h; inhibition, % at 20 µM; 220,000 compounds, 0.74% hits;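 active = mean inhibition across duplicate retests at 20 µM reaching about 50%, limit read from the data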;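 note: 0% = DMSO wells and 100% = wells with excess untagged CBFb-SMMHC; inhibitors lower the FRET ratio by blocking Runt binding to CBFb-SMMHC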
TNF necrop inh = inhibitors of TNF-alpha induced necroptosis in Jurkat FADD-/- cells | 220,000 compounds, 0.068% hits | activation (protection from cell death), % at 10 µM | Jurkat FADD-/- TNF necroptosis rescue, ATP luminescence, 24 h; 0 = TNF only, 100 = no-TNF cells;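 active = activation, meaning protection from cell death, of at least 50% relative to plate controls; inactive = activation below 50%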;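 note: necroptosis triggered by 40 ng/mL TNF-alpha added together with compound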
zVAD death inh = L929 zVAD cell death inhibition; L929 zVAD necroptosis rescue, ATP luminescence, 24 h; with zVAD 60 µM; viability rescue, % at 10 µM; 220,000 compounds, 0.38% hits; AID 1377;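 active = activation, scaled between plate controls, above about 75%, limit read from the data; inactive = activation under that limit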;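 note: 0% = zVAD with DMSO and 100% = DMSO alone without zVAD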
RanGTP-Imp inh = inhibitors of RanGTP-importin-beta interaction, primary screen, biochemical, FRET, CFP-Ran, YFP-importin-beta, homogeneous; inhibition, % (no concentration beside the values); cell-free CFP-Ran/YFP-importin-beta FRET ratio; 300,000 compounds, 1.1% hits; AID 2216;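 active = more than half of the replicate wells show a fall in the fluorescence ratio signal beyond about 16%, limit read from the data, passing the limit was not always enough; inconclusive = exactly half of the replicate wells pass the set limit; inactive = fewer than half of replicates pass the limit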;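 note: 0% = DMSO wells and 100% = Ran loaded with GDP instead of GTP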
zVAD necrop conf = confirmed blocker of zVAD induced death in L929 cells | activation (protection from necroptosis), % at 10 µM | shares compounds with zVAD death inh | L929 zVAD-induced necroptosis rescue, ATP luminescence, 24 h | 760 compounds, 16% hits;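 active = mean protection from necroptosis of at least 50% over duplicate tests; inactive = mean protection below 50%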;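 note: 0% = cells with zVAD alone and 100% = vehicle cells without zVAD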
The depositor's hits bear a star; ? = inconclusive; / = not tested or not shown. An excerpt weighted towards active compounds, which were near 2.1% of everything screened.

SMILES | Hck-Nef inh | Runt-CBFb FRET | Runt-SMMHC FRET | TNF necrop inh | zVAD death inh | RanGTP-Imp inh | zVAD necrop conf
COc1cc(NC(=O)c2cccs2)ccc1NC(=O)c1cc2ccccc2o1 | 19 | -2 | -58 | 1 | 78* | -3 | 1
Cc1ccc(-c2nc3ccc(C(=O)O)cc3nc2-c2ccc(C)cc2)cc1 | 3 | / | 6 | -3 | 0 | 1 | /
CCOc1ccc(NC(=O)NC23CC4CC(CC(C4)C2)C3)cc1 | 1 | 2 | -3 | 3 | 88* | 2 | 47
O=C1CC(/C=C/c2ccc(Cl)cc2)=Nc2ccccc2N1 | 39 | -5 | -2 | -1 | 77* | 5 | 1
CSc1nc(N2CCN(CCO)CC2)c2sc3nc(-c4ccco4)c4c(c3c2n1)CCC4 | / | -4 | -13 | / | / | / | /
CCOc1cc(/C=N/NC(=O)c2cc(C3CC3)[nH]n2)ccc1O | 33 | 1 | 0 | 9 | 91* | 1 | 7
COc1ccc(C(=O)Nc2nccs2)cc1[N+](=O)[O-] | 1 | 1 | 0 | 6 | 6 | ? | /
COC(C(=O)Nc1ccnn1C1CCN(Cc2cnn(C(C)C)c2)CC1)c1ccccc1 (stereo unspecified) | / | / | / | / | / | 1 | /
CC(C)Oc1ccc(C(=O)N2CCN(C(=O)c3ccco3)CC2)cc1 | / | / | / | / | / | 4 | /
NS(=O)(=O)c1ccc(N/C=C/C(=O)c2ccc(Br)cc2)cc1 | 8 | -6 | -65 | -1 | 76* | ? | 16
CN=C1S/C(=C\c2cccc(Cl)c2Cl)C(=O)N1C | / | / | / | / | / | 7 | /
O=C(NCC1OCCc2ccccc21)c1cc(COc2c(F)cccc2F)on1 (stereo unspecified) | 1 | -1 | 0 | 1 | 1 | 1 | /
CCC(=O)Oc1ccc(-c2cnc3ccccc3n2)cc1 | 1 | -2 | 0 | -3 | 89* | 2 | 39
Cc1cc(C(=O)CN2C(=O)c3ccccc3C2=O)c(C)n1Cc1cccs1 | 1 | 3 | -6 | -1 | 0 | -2 | /
CCOC(=O)N1CCN(C(=O)CNC2CCCCCCC2)CC1 | -4 | 0 | -2 | 0 | 0 | 0 | /
O=C(CSc1nnc(-c2ccncc2)o1)N1CCCCCC1 | 23 | 0 | 2 | 0 | 76* | 0 | 0
Cc1cc(N/N=C/c2ccncc2)nc2ccccc12 | 2 | -2 | -2 | 50* | 81* | 1 | 77*
Cc1noc(C(=O)Nc2cccc(O)c2)c1Cl | 21 | -1 | -1 | -1 | 1 | 6 | /
N#C/C(=C\c1coc2ccccc2c1=O)C(N)=S | 21 | 32 | 19 | 1 | 1 | 1 | /
COc1cc(/C=N/NC(=O)c2sc(N)c(C#N)c2C)ccc1O | 8 | 2 | 1 | 4 | 2 | -2 | /
CCOc1cccc2c1OC(c1cc(OC)c(OC)c(OC)c1)N1N=C(c3ccc(C)o3)CC21 (stereo unspecified) | 1 | 5 | -1 | 1 | 0 | 6 | /
CCc1ccc(NC(=O)CSc2nc3n[nH]c(C)c3c(=N)n2-c2cccc(OC)c2)cc1 | 2 | -3 | -10 | -15 | 91* | 3 | 56*
CCOC(=O)c1ccc2[nH]c3c(c2c1)CCCC3O (stereo unspecified) | 31 | 0 | 2 | 7 | 76* | 2 | 41
O=C(NCCCN1CCCCC1)c1ccc2c(=O)n(CCc3ccccc3)c(=O)[nH]c2c1 | 6 | 1 | 4 | -3 | 80* | 8 | 2
CCc1ccc(NC(=S)/N=C(\N)Nc2nc(C)c3cc(CC)ccc3n2)cc1 | 8 | 3 | 1 | -7 | 3 | ? | /
SMILES | Hck-Nef inh | Runt-CBFb FRET | Runt-SMMHC FRET | TNF necrop inh | zVAD death inh | RanGTP-Imp inh | zVAD necrop conf
Cn1cnnc1SCc1ccc(C(=O)N=Nc2c(O)n(C)c3ccccc23)cc1 | 6 | -3 | 1 | -2 | 1 | -1 | /
O=C(Nc1ccccc1C(=O)O)c1cc(S(=O)(=O)N2CCOCC2)c(Br)s1 | / | / | / | / | / | 0 | /
O=C(CSc1nnc(NC2CCCCC2)s1)Nc1ccc2c(c1)C(=O)c1ccccc1C2=O | -1 | 14 | -1 | 12 | 80* | -1 | 90*
CN1CCN(C(=O)c2cc(Br)cn2C)CC1 | / | / | / | / | / | -4 | /
CC1CCCC(NC(=O)CCNS(=O)(=O)c2ccc(Br)cc2)C1C (stereo unspecified) | 25 | -2 | -1 | 1 | 77* | -3 | 7
CCc1cc(=O)[nH]c(-n2[nH]c(-c3ccccc3)cc2=O)n1 | 23 | -1 | -1 | 0 | 2 | 1 | /
COc1cccc(NC(=O)Nc2ccc(C(C)(C)C)cc2)c1 | 18 | 1 | 2 | 2 | 79* | 6 | 8
COc1ccccc1C(O)(C(=O)NN(C)c1ccccc1)c1ccccc1OC | 0 | 2 | 0 | 1 | 1 | 0 | /
O=Nc1c2ccc[nH]c-2c2ccc([N+](=O)[O-])cc12 | 27 | -1 | 2 | 1 | 75* | 6 | 0
CC(C)CNC(=S)N(CCCN(C)C)Cc1cc2cc3c(cc2[nH]c1=O)OCCO3 | / | / | / | / | / | -3 | /
CCc1cc(CN2CCOCC2)c(NC(=O)c2ccccc2)s1 | 19 | 1 | -1 | 0 | 1 | -2 | /
CN(C)c1ccc(/C=C/C=N/Nc2nc(N3CCOCC3)nc(N3CCOCC3)n2)cc1 | -13 | 18 | -34 | 0 | 7 | 3 | /
NC(=O)COc1ccc2oc(-c3ccccc3)cc(=O)c2c1 | 20 | -1 | 1 | -2 | 81* | 0 | 26
COC(=O)CCC(=O)OC1(C)C(=O)C2=CN(C(CO)CO)C(c3ccc(OC)cc3)=CC2=C(Br)C1=O (stereo unspecified) | 8 | 18 | 22 | 2 | 1 | 8 | /
COc1ccc(/C=N/Nc2ccccn2)cc1OC | 26 | 1 | 0 | 53* | 88* | -3 | 89*
O=C(CSc1n[nH]c(=O)n1-c1cccnc1)Nc1ccccc1Cl | / | / | / | / | / | -2 | /
Cc1cc(N)n2ncc(-c3ccc(F)cc3)c2n1 | 6 | 2 | 4 | -4 | 79* | -3 | 43
CCN(CCNC(=O)CN1CCN(Cc2ccc(Cl)cc2)C1=O)c1ccccc1 | 4 | -2 | 0 | -3 | 0 | -1 | /
Oc1ccc(-c2csc(Nc3ncccn3)n2)c(O)c1 | 25 | 3 | -10 | 9 | 81* | ? | 48
Oc1c(Br)cc(C2N=C(c3ccccc3)NO2)cc1Br (stereo unspecified) | 1 | 0 | -1 | 0 | 80* | -1 | 4
COc1ccc2c(C)nc(Nc3nc(C)c(C)c(=O)[nH]3)nc2c1 | -3 | -2 | 3 | -19 | 113* | 0 | 1
